# Laboratory results reported in ChEMBL document CHEMBL1671644, “Inhibition of human immunodeficiency virus type 1 infection by the candidate microbicide dapivirine, a nonnucleoside reverse transcriptase inhibitor” (Antimicrob Agents Chemother, 2009).
# Activity calls are given as the source filed them. The rule behind the calls is not given here.
# Experiments:
# [1] = test system: Human immunodeficiency virus 1; assay: Antiviral activity against HIV-1 Bal infected in 1 hr compound pretreated human ectocervical explant tissue assessed as inhibition of viral replication at 0.1 nM by RT-PCR; format: functional, organism-based
# In short: (§1)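 Ectocervical explants were pretreated with drug for 1 h, then exposed to HIV-1BaL (two 50% tissue infectious doses, about 10^4 TCID50 on PM-1) for 2 h at 37°C with drug present. Explants were washed and cultured overnight, then cultured separately for 10 days. Tissue was proteinase K-digested and proviral LTR DNA measured by multiplex qPCR against β-actin (10 copies/10^5 cells sensitivity). Two donors, triplicate.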
# [2] = Cytotoxicity against human MT4 cells after 24 hrs by MTT assay; format: cell-based
# [3] = Cytotoxicity against human PM1 cells after 24 hrs by MTT assay; format: cell-based
# In short: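 Uninfected PM-1 or TZM-bl cells were exposed to drug and viability measured by MTT dye reduction as a percentage of untreated controls. CC50 was derived by nonlinear regression.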
# [4] = Selectivity index, ratio of CC50 for human TZM-bl cells to IC50 for HIV-1 Bal; format: functional
# In short: (§2)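 Selectivity index is CC50/IC50, using values determined in the same time period. CC50 was measured by MTT for TZM-bl and PM-1 cells and by trypan blue exclusion after 14 days for macrophages. Both were fitted by nonlinear regression.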
# [5] = Selectivity index, ratio of CC50 for human monocyte derived macrophages to IC50 for HIV-1 Bal; format: functional; in short: as §2
# [6] = Selectivity index, ratio of CC50 for human MT-4 cells to IC50 for HIV-1 3B; format: functional, MT4
# [7] = Selectivity index, ratio of CC50 for human PM1 cells to IC50 for HIV-1 RF; format: functional; in short: as §2
# [8] = test system: Human immunodeficiency virus 1; assay: Antiviral activity against HIV-1 subtype CRF01_AE V029521 infected in human MT4 cells assessed as inhibition of viral replication relative to HIV-1 3B; format: functional
# In short: (§3)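 Recombinant clinical HIV-1 isolates (200 TCID50/well) were tested in MT-4 cells (3 x 10^4/well) over 3–5 days, with an MTT viability read-out. IC50 was fitted by nonlinear regression. Fold change is the isolate IC50 divided by the HIV-1IIIB IC50, tested in parallel.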
# [9] = test system: Human immunodeficiency virus 1; assay: Antiviral activity against HIV-1 subtype CRF01_AE V029525 infected in human MT4 cells assessed as inhibition of viral replication relative to HIV-1 3B; format: functional; in short: as §3
# [10] = test system: Human immunodeficiency virus 1; assay: Antiviral activity against HIV-1 subtype B V022812 harboring NNRTI V179I mutant infected in human MT4 cells assessed as inhibition of viral replication relative to HIV-1 3B; format: functional
# In short: (§4)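 MT-4 cells (3 x 10^4/well) infected with site-directed mutants or recombinant clinical isolates (200 TCID50/well) with drug, cultured 3 to 5 days. Viability read by MTT colorimetric antivirogram assay. IC50 by nonlinear regression; fold change = IC50 for the test isolate / IC50 for wild-type HIV-1 IIIB tested in parallel (mean or median).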
# [11] = test system: Human immunodeficiency virus 1; assay: Antiviral activity against HIV-1 subtype B V022813 infected in human MT4 cells assessed as inhibition of viral replication relative to HIV-1 3B; format: functional; in short: as §4
# [12] = test system: Human immunodeficiency virus 1; assay: Antiviral activity against HIV-1 subtype B V022815 infected in human MT4 cells assessed as inhibition of viral replication relative to HIV-1 3B; format: functional; in short: as §3
# [13] = test system: Human immunodeficiency virus 1; assay: Antiviral activity against HIV-1 subtype D V022818 infected in human MT4 cells assessed as inhibition of viral replication relative to HIV-1 3B; format: functional; in short: as §4
# [14] = test system: Human immunodeficiency virus 1; assay: Antiviral activity against HIV-1 subtype CRF05_DF V022823 infected in human MT4 cells assessed as inhibition of viral replication relative to HIV-1 3B; format: functional; in short: as §4
# [15] = test system: Human immunodeficiency virus 1; assay: Antiviral activity against HIV-1 subtype CRF05_DF V022833 harboring NNRTI V179I mutant infected in human MT4 cells assessed as inhibition of viral replication relative to HIV-1 3B; format: functional; in short: as §4
# [16] = test system: Human immunodeficiency virus 1; assay: Antiviral activity against HIV-1 subtype F V029522 infected in human MT4 cells assessed as inhibition of viral replication relative to HIV-1 3B; format: functional; in short: as §4
# [17] = test system: Human immunodeficiency virus 1; assay: Antiviral activity against HIV-1 subtype H V029523 harboring NNRTI K101Q and V179I mutant infected in human MT4 cells assessed as inhibition of viral replication relative to HIV-1 3B; format: functional; in short: as §4
# [18] = test system: Human immunodeficiency virus 1; assay: Antiviral activity against HIV-1 SM002 harboring NNTRI 181C mutant infected in human MT4 cells assessed as inhibition of viral replication relative to HIV-1 3B; format: functional; in short: as §4
# [19] = test system: Human immunodeficiency virus 1; assay: Antiviral activity against HIV-1 SM012 harboring NNTRI 108I mutant infected in human MT4 cells assessed as inhibition of viral replication relative to HIV-1 3B; format: functional; in short: as §4
# [20] = test system: Human immunodeficiency virus 1; assay: Antiviral activity against HIV-1 Bal infected in 1 hr compound pretreated human ectocervical explant tissue assessed as inhibition of viral replication by RT-PCR; format: functional, organism-based; in short: as §1
# [21] = test system: Human immunodeficiency virus 1; assay: Antiviral activity against HIV-1 Bal infected in 1 hr compound pretreated human ectocervical explant tissue assessed as inhibition of provirus formation at 1 nM by RT-PCR; format: functional; conditions: Human immunodeficiency virus 1, Bal; in short: as §1
# [22] = test system: Human immunodeficiency virus 1; assay: Antiviral activity against HIV-1 Bal infected in human cervical tissue explants assessed as inhibition of dissemination of virus via migratory cells after 2 hrs in presence of 12.5% whole semen; format: functional, organism-based
# In short: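 Cervical explants were exposed to HIV-1BaL plus drug for 2 h in cervical mucus simulant or whole semen (final 12.5%), then washed. Migratory cells were cocultured with PM-1 indicator cells and infection read as p24 in coculture supernatant.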
# [23] = test system: Human immunodeficiency virus 1; assay: Antiviral activity against HIV-1 Bal infected in 2 hrs 100 nM compound pretreated human ectocervical explant tissue assessed as prolonged inhibition of viral infection post compound removal; format: functional
# In short: (§5)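 Ectocervical explants were exposed to drug (0.01–10 µM) for 2 or 24 h at 37°C and washed. They received HIV-1BaL (2 h) on day 0, 2, 4 or 6 after drug removal, with no drug present. Read-outs at 10 days post-exposure: explant p24 ELISA, tissue proviral DNA by qPCR, and p24 in migratory cell–PM-1 cocultures. Three donors (2 h) or two donors (24 h), triplicate.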
# [24] = test system: Human immunodeficiency virus 1; assay: Antiviral activity against HIV-1 Bal infected in 2 hrs 10000 nM compound pretreated human ectocervical explant tissue assessed as prolonged inhibition of viral infection post compound removal measured after 4 days post compound removal; format: functional; in short: as §5
# [25] = test system: Human immunodeficiency virus 1; assay: Antiviral activity against HIV-1 Bal infected in 24 hrs 10 nM compound pretreated human ectocervical explant tissue assessed as prolonged inhibition of viral infection post compound removal; format: functional; in short: as §5
# [26] = test system: Human immunodeficiency virus 1; assay: Antiviral activity against HIV-1 Bal infected in 24 hrs 100 to 1000 nM compound pretreated human ectocervical explant tissue assessed as prolonged inhibition of viral infection post compound removal measured after 2 days post compound removal; format: functional; in short: as §5
# [27] = test system: Human immunodeficiency virus 1; assay: Antiviral activity against HIV-1 SF162 infected in hu-SCID mouse assessed as protection from viral infection at 225 uM; format: functional; conditions: Human immunodeficiency virus 1, SF162 ISOLATE
# [28] = test system: Human immunodeficiency virus 1; assay: Antiviral activity against HIV-1 Bal infected in human monocyte derived macrophages after 14 days by p24 assay; conditions: Human immunodeficiency virus 1, Bal, 336 h
compound,measurement,setting,value
Cc1cc(C)c(Nc2ccnc(Nc3ccc(C#N)cc3)n2)c(C)c1 [DAPIVIRINE],inhibition,[1],Active
same,CC50 at 24 h,[2],2150 nM
same,CC50 at 24 h,[3],11000 nM
same,Selectivity Index,[4],9273
same,Selectivity Index,[5],8333
same,Selectivity Index,[6],2389
same,Selectivity Index,[7],4583
same,Ratio IC50,[8],3.5
same,Ratio IC50,[9],2.6
same,Ratio IC50,[10],2
same,Ratio IC50,[11],0.7
same,Ratio IC50,[12],2.2
same,Ratio IC50,[13],1.4
same,Ratio IC50,[14],0.7
same,Ratio IC50,[15],1
same,Ratio IC50,[16],1.5
same,Ratio IC50,[17],1.4
same,Ratio IC50,[18],8
same,Ratio IC50,[19],1
same,Activity,[20],Dose-dependent effect
same,IC50,"[20]; Human immunodeficiency virus 1, Bal",0.2 nM
same,inhibition at 0.001 µM,[21],> 99%
same,inhibition,[22],Active
same,inhibition (INH),[23],90%
same,inhibition (INH),[24],90%
same,inhibition (INH),[25],90%
same,inhibition (INH),[26],90%
same,inhibition in vivo at 225 µM,[27],85.7%
same,IC50,[28],2.4 nM
